Test results published in ChEMBL document CHEMBL5678814, “Novel Mps1 Kinase Inhibitors with Potent Antitumor Activity” (Mol Cancer Ther, 2016).

How the values were obtained:
Misshapen-like kinase 1 = Misshapen-like kinase 1 (Homo sapiens, UniProt Q8N4C8); assay: Binding affinity to MINK (unknown origin) assessed as dissociation constant
SNU-16 = assay: Antiproliferative activity against human SNU-16 cells assessed as cell growth inhibition incubated for 96 hrs by MTS assay; assay type: functional, cell-based; conditions: SNU-16, 96 h
MSTO-211H = assay: Antiproliferative activity against human MSTO-211H cells assessed as cell growth inhibition incubated for 96 hrs by crystal violet staining
[1] = Antiproliferative activity against human HBL1 cells assessed as cell growth inhibition incubated for 96 hrs by MTS assay; assay type: functional, cell-based; conditions: HBL1, 96 h
TMD8 = assay: Antiproliferative activity against human TMD8 cells assessed as cell growth inhibition incubated for 96 hrs by MTS assay; assay type: functional, cell-based; conditions: TMD8, 96 h
[2] = Cmax in female NMRI mouse plasma at 1 mg/kg, po measured after 24 hrs by LC/-MS/MS analysis
NCI-H2452 = assay: Antiproliferative activity against human NCI-H2452 cells assessed as cell growth inhibition incubated for 96 hrs by crystal violet staining; conditions: NCI-H2452, 96 h
NCI-H1373 = assay: Antiproliferative activity against human NCI-H1373 cells assessed as cell growth inhibition incubated for 96 hrs by crystal violet staining; conditions: NCI-H1373, 96 h
HT-29 = assay: Antiproliferative activity against human HT-29 cells assessed as cell growth inhibition incubated for 96 hrs by crystal violet staining; conditions: HT-29, 96 h
[3] = Antiproliferative activity against human HeLa-MaTu-ADR cells assessed as cell growth inhibition incubated for 96 hrs by crystal violet staining
[4] = Tmax in female NMRI mouse plasma at 1 mg/kg, po measured after 24 hrs by LC/-MS/MS analysis
RPMI-7951 = assay: Antiproliferative activity against human RPMI-7951 cells assessed as cell growth inhibition incubated for 96 hrs by crystal violet staining; conditions: RPMI-7951, 96 h
[5] = Cmax in male Wistar rat plasma at 0.5 mg/kg, po measured after 24 hrs by LC/-MS/MS analysis; assay type: ADME, organism-based
In short: (§1)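 Male Wistar rats given 0.5 mg/kg orally. Plasma collected from 8 min to 24 h, precipitated with ice-cold acetonitrile (1:5), and analysed by LC/MS-MS. Cmax and Tmax read directly from concentration–time profiles.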

[6] = Toxicity in human A2780cis cells xenografted female athymic NMRI mouse model assessed as change in body weight at 2.5 mg/kg, po administered twice daily intermittent for 2 days on/5 days off; assay type: organism-based; conditions: in vivo, 168 h, time 7 day
In short: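 A2780cis cells (2×10^6 in 100% Matrigel) implanted s.c. in athymic mice. Treatment started at ~30 mm2. Oral dosing twice daily, 2 days on/5 days off, with PEG 400/ethanol/Solutol vehicle controls. Dose based on individual body weight. Body weight monitored two to three times weekly as toxicity measure; >20% loss deemed toxic.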

NCI-H1299 = assay: Antiproliferative activity against human NCI-H1299 cells assessed as cell growth inhibition incubated for 96 hrs by crystal violet staining; conditions: NCI-H1299, 96 h
[7] = molecular target: Mitogen-activated protein kinase 9 (Homo sapiens, UniProt P45984); assay: Binding affinity to JNK2 (unknown origin) assessed as dissociation constant
Chain of Mitogen-activated protein kinase 9 (P45984 whole entry): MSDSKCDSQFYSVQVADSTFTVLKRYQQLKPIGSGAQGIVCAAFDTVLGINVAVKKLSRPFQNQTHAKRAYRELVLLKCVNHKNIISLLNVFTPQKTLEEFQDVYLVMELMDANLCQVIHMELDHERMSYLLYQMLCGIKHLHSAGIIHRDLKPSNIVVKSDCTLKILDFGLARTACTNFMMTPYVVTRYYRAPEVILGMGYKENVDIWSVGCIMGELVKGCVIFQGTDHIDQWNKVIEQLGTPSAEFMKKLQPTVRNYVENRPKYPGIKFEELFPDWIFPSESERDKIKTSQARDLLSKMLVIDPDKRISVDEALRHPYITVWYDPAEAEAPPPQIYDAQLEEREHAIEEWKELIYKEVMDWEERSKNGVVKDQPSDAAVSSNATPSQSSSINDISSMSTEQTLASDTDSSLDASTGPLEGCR

HCT-116 = assay: Antiproliferative activity against human TP53 mutant HCT-116 cells assessed as cell growth inhibition incubated for 96 hrs by crystal violet staining; conditions: HCT-116, 96 h
HT-1080 = assay: Antiproliferative activity against human HT-1080 cells assessed as cell growth inhibition incubated for 96 hrs by MTS assay; assay type: functional, cell-based; conditions: HT-1080, 96 h
[8] = Antiproliferative activity against human OUMS-23 cells assessed as cell growth inhibition incubated for 96 hrs by crystal violet staining; conditions: OUMS-23, 96 h
OVCAR-8 = assay: Antiproliferative activity against human OVCAR-8 cells assessed as cell growth inhibition incubated for 96 hrs by crystal violet staining; conditions: OVCAR-8, 96 h
[9] = Tmax in male Wistar rat plasma at 0.5 mg/kg, po measured after 24 hrs by LC/-MS/MS analysis; assay type: ADME, organism-based; in short: as §1
RKO [10] = assay: Antiproliferative activity against human TP53 wildtype RKO cells assessed as cell growth inhibition incubated for 96 hrs by crystal violet staining
NCI-H23 = assay: Antiproliferative activity against human NCI-H23 cells assessed as cell growth inhibition incubated for 96 hrs by crystal violet staining; conditions: NCI-H23, 96 h
Caco-2 = assay: Antiproliferative activity against human Caco-2 cells assessed as cell growth inhibition incubated for 96 hrs by crystal violet staining; conditions: Caco-2, 96 h
KM-H2 = assay: Antiproliferative activity against human KM-H2 cells assessed as cell growth inhibition incubated for 96 hrs by MTS assay; assay type: functional, cell-based; conditions: KM-H2, 96 h
[11] = Volume of distribution at steady state in male Wistar rat plasma at 0.5 mg/kg, iv measured after 24 hrs by LC/-MS/MS analysis; assay type: ADME, organism-based; conditions: read-out: Vdss
FaDu = assay: Antiproliferative activity against human FaDu cells assessed as cell growth inhibition incubated for 96 hrs by crystal violet staining
SK-MEL3 = assay: Antiproliferative activity against human SK-MEL3 cells assessed as cell growth inhibition incubated for 96 hrs by crystal violet staining; conditions: SK-MEL3, 96 h
[12] = molecular target: Mitogen-activated protein kinase 8 (Homo sapiens, UniProt P45983); assay: Binding affinity to JNK1 (unknown origin) assessed as dissociation constant
Chain of Mitogen-activated protein kinase 8 (P45983 whole entry): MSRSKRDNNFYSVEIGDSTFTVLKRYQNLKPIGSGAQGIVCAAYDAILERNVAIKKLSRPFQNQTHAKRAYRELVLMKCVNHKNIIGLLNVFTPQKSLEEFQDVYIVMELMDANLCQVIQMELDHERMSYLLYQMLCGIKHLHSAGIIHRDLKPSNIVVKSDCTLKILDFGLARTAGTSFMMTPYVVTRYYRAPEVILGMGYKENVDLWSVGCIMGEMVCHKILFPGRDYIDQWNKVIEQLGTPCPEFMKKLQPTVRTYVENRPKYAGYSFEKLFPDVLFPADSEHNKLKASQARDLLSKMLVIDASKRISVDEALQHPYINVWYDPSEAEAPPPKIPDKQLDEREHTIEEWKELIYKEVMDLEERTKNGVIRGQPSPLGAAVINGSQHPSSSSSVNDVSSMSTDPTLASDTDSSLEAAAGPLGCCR

DU-145 = assay: Antiproliferative activity against human DU-145 cells assessed as cell growth inhibition incubated for 96 hrs by MTS assay; assay type: functional, cell-based; conditions: DU-145, 96 h
OPM-2 = assay: Antiproliferative activity against human OPM-2 cells assessed as cell growth inhibition incubated for 96 hrs by crystal violet staining; conditions: OPM-2, 96 h
RKO [13] = assay: Antiproliferative activity against human TP53 mutant RKO cells assessed as cell growth inhibition incubated for 96 hrs by crystal violet staining
NCI-H2030 = assay: Antiproliferative activity against human NCI-H2030 cells assessed as cell growth inhibition incubated for 96 hrs by crystal violet staining; conditions: NCI-H2030, 96 h
HT-1376 = assay: Antiproliferative activity against human HT-1376 cells assessed as cell growth inhibition incubated for 96 hrs by MTS assay; assay type: functional, cell-based; conditions: HT-1376, 96 h

Chain of Misshapen-like kinase 1 (Q8N4C8 whole entry): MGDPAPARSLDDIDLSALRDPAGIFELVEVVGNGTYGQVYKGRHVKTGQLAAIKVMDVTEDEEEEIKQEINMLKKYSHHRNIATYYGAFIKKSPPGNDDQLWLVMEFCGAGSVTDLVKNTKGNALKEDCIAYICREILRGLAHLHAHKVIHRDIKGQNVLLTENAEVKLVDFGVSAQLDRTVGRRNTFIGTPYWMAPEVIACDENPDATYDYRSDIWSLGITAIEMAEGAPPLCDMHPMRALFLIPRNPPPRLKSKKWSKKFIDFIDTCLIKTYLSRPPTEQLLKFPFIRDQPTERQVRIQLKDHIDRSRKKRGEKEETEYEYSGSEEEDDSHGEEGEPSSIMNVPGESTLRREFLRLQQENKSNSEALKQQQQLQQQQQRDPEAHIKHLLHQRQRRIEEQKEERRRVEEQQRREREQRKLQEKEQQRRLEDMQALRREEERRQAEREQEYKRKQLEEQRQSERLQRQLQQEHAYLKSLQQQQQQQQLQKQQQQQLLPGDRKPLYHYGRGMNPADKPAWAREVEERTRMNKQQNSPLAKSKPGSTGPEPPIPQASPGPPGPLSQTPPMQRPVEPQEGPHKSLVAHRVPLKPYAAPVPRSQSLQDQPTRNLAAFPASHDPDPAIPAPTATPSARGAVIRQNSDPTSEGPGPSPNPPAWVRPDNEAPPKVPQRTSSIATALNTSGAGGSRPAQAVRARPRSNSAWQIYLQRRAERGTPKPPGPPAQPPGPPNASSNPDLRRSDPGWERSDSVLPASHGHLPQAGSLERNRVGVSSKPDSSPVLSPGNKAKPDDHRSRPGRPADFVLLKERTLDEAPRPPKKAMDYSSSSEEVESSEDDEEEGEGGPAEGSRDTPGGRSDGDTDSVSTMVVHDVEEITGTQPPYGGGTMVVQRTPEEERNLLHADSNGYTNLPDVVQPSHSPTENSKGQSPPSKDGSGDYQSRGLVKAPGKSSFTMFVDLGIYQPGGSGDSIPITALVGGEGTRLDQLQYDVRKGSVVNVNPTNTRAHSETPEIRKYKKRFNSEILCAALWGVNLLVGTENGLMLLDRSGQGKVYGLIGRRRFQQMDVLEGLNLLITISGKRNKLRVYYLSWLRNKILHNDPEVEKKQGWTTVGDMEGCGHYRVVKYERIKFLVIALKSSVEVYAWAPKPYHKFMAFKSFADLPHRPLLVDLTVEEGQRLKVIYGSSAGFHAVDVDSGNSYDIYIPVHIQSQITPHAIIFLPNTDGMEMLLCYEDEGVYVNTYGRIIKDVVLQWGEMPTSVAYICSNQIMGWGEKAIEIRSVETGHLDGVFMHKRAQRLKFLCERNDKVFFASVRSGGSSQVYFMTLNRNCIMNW

COc1cc(S(C)(=O)=O)ccc1Nc1nc2ccc(-c3ccc(NC(=O)[C@H](C)c4ccc(F)cc4)cc3)cn2n1 [BAY-1161909]
Kd (Misshapen-like kinase 1): 40000 nM
IC50 (SNU-16): 88 nM
IC50 (MSTO-211H): 70 nM
IC50 [1]: 110 nM
IC50 (TMD8): 240 nM
Cmax [2]: 120 ng/mL
IC50 (NCI-H2452): 120 nM
IC50 (NCI-H1373): 190 nM
IC50 (HT-29): 100 nM
IC50 [3]: 180 nM
Tmax [4]: 4 h
IC50 (RPMI-7951): 280 nM
Cmax [5]: 110 ng/mL
Activity [6]: Non-Toxic
IC50 (NCI-H1299): 120 nM
Kd [7]: 160 nM
IC50 (HCT-116): 59 nM
IC50 (HT-1080): 450 nM
IC50 [8]: > 3000 nM
IC50 (OVCAR-8): 190 nM
Tmax [9]: 4 h
IC50 (RKO [10]): 39 nM
IC50 (NCI-H23): 91 nM
IC50 (Caco-2): 1800 nM
IC50 (KM-H2): 220 nM
Vd [11]: 2.4 L/kg
IC50 (FaDu): 270 nM
IC50 (SK-MEL3): 53 nM
Kd [12]: 240 nM
IC50 (DU-145): 160 nM
IC50 (OPM-2): 130 nM
IC50 (RKO [13]): 48 nM
IC50 (NCI-H2030): 700 nM
IC50 (HT-1376): 3000 nM
